PfM18AAP inh-1: PfM18AAP inhibitors, malaria aminopeptidase, primary screen, biochemical, QFRET, recombinant enzyme; M18 aspartyl aminopeptidase (Plasmodium falciparum 3D7); H-Glu-NHMec fluorogenic cleavage; inhibition, % at 7.35 µM; hit rate 1.2% among 290,000;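 active means inhibition above the campaign mean inhibition over all tested compounds plus 3 SD, cut at about 28% in these data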;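 further: 0% = plate median of test compound wells and 100% = 2 mM ZnCl2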
EBNA-1 inhibitor: EBNA-1 DNA-binding inhibitors, primary screen, biochemical, fluorescence polarization. inhibition, % at 14.8 µM. hit rate 0.34% among 300,000. AID 1950, 2009; in the data active means inhibition above about 28%
ZTA counter: blocks Epstein-Barr virus ZTA, an EBNA-1 counter-screen. inhibition, % at 11 µM. ZTA-DNA binding, fluorescence polarization. hit rate 0.15% among 320,000; in the data active means inhibition above about 33%
Apaf-1 inh: inhibitors of human Apaf-1 apoptosome, primary screen, biochemical, DEVD-Rh110 fluorescence, uHTS | Apoptotic protease-activating factor 1 (Homo sapiens), O14727 | reconstituted apoptosome caspase-3 activity | inhibition, % at 20 µM | hit rate 0.71% among 330,000 | AID 489030, 2010; active means inhibition of at least 40% at 20 µM;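 further: plate controls were DMSO wells for no effect and DEVD-CHO caspase inhibitor wells for full effect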
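System – cell-free apoptosome with Apaf-1, procaspase-3 and caspase-9 · Buffer or medium – pH 7.5 Hepes buffer with CHAPS, BSA, DTT · Also added – cytochrome c with DEVD-Rh110 · Times – 30 min compound preincubation, 50 min activation, room temperature · Technique – Rh110 fluorescence intensity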
PfG6PD inh: PfG6PD enzyme inhibitors, primary screen, biochemical, fluorescence intensity, uHTS. glucose-6-phosphate dehydrogenase-6-phosphogluconolactonase (Plasmodium falciparum 3D7). PfGluPho enzyme, NADPH resazurin-diaphorase fluorescence. inhibition, % at 20 µM. hit rate 0.78% among 350,000. AID 504690, 2011;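 active means inhibition reaching at least a set limit at 20 µM in the primary screen, cut at about 59% in these data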;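 further: 0% = DMSO wells with substrate and 100% = DMSO wells lacking glucose-6-phosphate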
UBC13 inh: UBC13 polyubiquitin chain formation inhibitors, primary screen, biochemical, TR-FRET, uHTS. AID 485273, 2010. hit rate 0.47% among 330,000. Ubiquitin-conjugating enzyme E2 N (Homo sapiens), P61088. inhibition, % at 20 µM; in the data active means inhibition above about 45%, passing the limit was not always enough
PfM18AAP inh-2: PfM18AAP inhibitors, malaria aminopeptidase, confirmation, biochemical, QFRET, recombinant enzyme, triplicate | shares compounds with PfM18AAP inh-1 | H-Glu-NHMec fluorogenic cleavage | inhibition, % at 7.35 µM | hit rate 28% among 2,400 | AID 2170, 2009;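 active means mean inhibition over replicate wells above the hit cutoff set for the earlier primary screen, cut at about 29% in these data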;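 further: 0% = median of test compound wells and 100% = 2 mM ZnCl2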
CTSL1 confirm: cathepsin L1 inhibitors, retest, confirmation, counter-screen for PFM18AAP inhibitor project, biochemical, QFRET, triplicate | shares compounds with PfM18AAP inh-1 | purified cathepsin L1, Z-Leu-Arg-MCA fluorescence | inhibition, % at 5.96 µM | 2,400 tested, under 10 active | AID 2178, 2009;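 active means average inhibition across replicates above the hit cutoff set in the earlier primary screen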;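 further: 0% = median of test compound wells and 100% = Z-Phe-Ala-diazomethylketone 1 µM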
Target sequence (P07711 whole entry, looked up): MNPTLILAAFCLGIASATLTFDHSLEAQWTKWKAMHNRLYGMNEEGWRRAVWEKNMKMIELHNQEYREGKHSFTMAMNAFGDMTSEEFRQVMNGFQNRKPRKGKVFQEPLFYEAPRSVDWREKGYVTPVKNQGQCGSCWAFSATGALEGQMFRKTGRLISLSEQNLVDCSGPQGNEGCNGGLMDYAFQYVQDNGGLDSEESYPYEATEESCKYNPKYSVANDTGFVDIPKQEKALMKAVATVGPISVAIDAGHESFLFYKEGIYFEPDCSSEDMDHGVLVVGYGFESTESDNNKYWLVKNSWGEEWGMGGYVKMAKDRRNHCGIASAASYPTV
Starred values were filed as active, the others as inactive; . = not tested or not shown. Shown are actives, neighbours in structure and some others; about 2.9% of the full set was active somewhere.

SMILES	PfM18AAP inh-1	EBNA-1 inhibitor	ZTA counter	Apaf-1 inh	PfG6PD inh	UBC13 inh	PfM18AAP inh-2	CTSL1 confirm
Oc1ccc(-c2csc(-c3cccnc3)n2)cc1O	73*	-8	10	-11	-1	3	85*	1
O=C(/C=C/c1ccccc1)n1cnnc1SC/C=C/c1ccccc1	41*	-4	-2	4	1	-10	27	-5
O=c1[nH]cnc2[nH]ncc12	49*	-4	-5	4	-8	4	9	-6
COc1ccc2nc(NNC(=O)c3cc(=O)c4ccccc4o3)sc2c1	9	-3	7	24	3	-49	.	.
O=C(Nn1c(O)c(C=C2N=c3ccccc3=N2)sc1=S)c1cccc(Cl)c1	54*	-7	-2	36	-8	-48	-3	-2
C=CCNC(=S)NNC(=O)c1cc(O)ccc1O	39*	0	-10	9	-15	2	29*	-8
COc1cc(/C=C2\SC(N)=NC2=O)cc(Cl)c1O	2	11	17	1	23	-48	.	.
CC(C)N=c1scc(-c2ccco2)n1/N=C/c1ccc(O)c(O)c1	45*	-8	-23	-9	12	8	49*	0
O=C(CC1Sc2ccccc2NC1=O)Nc1cccc(C(=O)O)c1 (stereo unspecified)	41*	4	-5	-13	10	-11	25	-4
COc1ccc(C(=O)N2CCN(CCNC(=O)C(=O)Nc3ccc(F)cc3)CC2)cc1OC	1	0	-5	-1	-11	1	.	.
COc1cc(/C=N/N2C(=O)CSC2=S)ccc1O	33*	-2	-2	-4	1	-40	10	-1
Cc1cc(C)nc(SCc2cn3cc(Cl)ccc3n2)n1	0	6	3	-5	10	-1	.	.
Cc1ccc(S(=O)(=O)N2CCCC2C(=O)Nn2cnnc2)cc1 (stereo unspecified)	7	7	4	-19	-1	3	.	.
Cc1ccc(C(=O)Nc2ccccc2)cc1S(=O)(=O)N1CCN(C)CC1	4	12	15	-10	-8	12	.	.
O=C(Cn1cnc2c(nnn2-c2cccc(Cl)c2)c1=O)NCc1ccccc1	6	12	9	-8	-7	-13	.	.
CCOc1ccc2[nH]cc(C(=O)O)c(=O)c2c1	51*	8	0	-17	-9	3	-36	1
COc1ccc(NC(=S)Nc2ccc(Oc3ccccc3)cc2)cc1	-5	1	-2	5	-1	9	.	.
Cc1ccc(C(c2sc3ncnn3c2O)N2CCCCC2)cc1 (stereo unspecified)	47*	1	-4	7	-4	-2	-14	-11
COc1ccccc1C(CNC(=O)CNC(=O)c1ccc(Cl)c(Cl)c1)N1CCCC1 (stereo unspecified)	.	.	2	-29	-3	8	.	.
Cc1cc(NC(=O)CN2C(=O)NC3(CCCCC3C)C2=O)no1 (stereo unspecified)	3	8	12	-6	3	-4	.	.
CC(C)c1ccc(S(=O)(=O)Nc2ccc(O)c(Sc3ncn[nH]3)c2)cc1	58*	.	.	7	0	-1	31*	-1
Cc1cc(Cl)ccc1NC(=S)Nc1cccnc1	-1	4	10	-4	-11	5	.	.
N#CC1=C(N)NC(=S)C(C(N)=O)C1c1ccccc1F (stereo unspecified)	46*	-10	-22	17	30	-6	30*	-3
Cc1nn2c(=O)c3c4c(sc3nc2n1-c1ccccc1)COC(C)(C)C4	-3	2	-16	6	2	3	.	.
O=c1[nH]c(/C=C\c2ccc(O)c(O)c2)nc(O)c1[N+](=O)[O-]	78*	.	.	-3	1	-24	76*	4
COc1cccc(N=c2oc3c(C)ncc(CO)c3cc2C(=O)Nc2ccccc2OC)c1	-7	.	.	.	.	.	.	.

Source: PubChem
